Results: ChEMBL document CHEMBL4513216, “Probing the Open Global Health Chemical Diversity Library for Multistage-Active Starting Points for Next-Generation Antimalarials” (ACS Infect Dis, 2020)

Assay: Toxicity liver stage against HepG2, at 10uM
Assay type: cell-based
Design: test concentration 10 uM, cell line HepG2-A16-CD81EGFP
Settings: human, HepG2-A16-CD81EGFP cells; read-out: INHIBITION
Summary of the method: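 Uninfected HepG2-A16-CD81EGFP cells, 3 × 10^3 per well, 1536-well, plated on prespotted compound at 10 μM final, parasite-free screening media added to match infected plates; puromycin 10 μM positive, DMSO 0.5% negative; run in parallel with 48 h PbLuc assay at 37 °C, 5% CO2; viability by CellTiter-Glo luminescence, normalized to controls.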

| Compound | cytotoxicity at 10 µM [%] |
| --- | --- |
| CN(C)[C@@H]1CCN(S(=O)(=O)c2cn(C)cn2)[C@H]1Cc1cccnc1 | 9.79 |
| CCNC(=O)c1ccnc(N2CCCC(COc3ccccc3C)C2)c1 (stereo not given) | 2.08 |
| c1ccn(Cc2noc3c2CN(Cc2ccsc2)CC3)c1 | 9.37 |
| O=C(Cc1cccnc1)N1CCCC(n2cncn2)C1 (stereo not given) | -13.1 |
| O=C(C1CC(=O)N(c2n[nH]c3cc(Br)ccc23)C1)N1CCCC1 (stereo not given) | -11.2 |
| O=C(c1cc(F)cc(F)c1)N1C[C@H]2CNC[C@H]2C1 | 2.91 |
| CC(=O)N1CCN(c2ccnc(C)n2)CC(COc2ccccc2)C1 (stereo not given) | -6.16 |
| O=C(CC1CC2(CCN(CC3CC3)CC2)c2ccccc21)NC1CCC1 (stereo not given) | -4.63 |
| CC(C)(C)n1ncc2c1NC(=O)CSC2c1ccsc1 (stereo not given) | -2.34 |
| Cc1cc(CNC(=O)N2CCN(c3ccc(Cl)cn3)CC2)c(C)o1 | 13.9 |
| O=C(NCCc1cccnc1)NCCc1cccs1 | -1.51 |
| Cc1nc(C(=O)N(C)[C@@H]2CCC[C@@H](Oc3ccccc3)[C@@H]2O)co1 | -22.6 |
| CCn1cc(CNC2CCN(c3cccc(Cl)c3)C2)cn1 (stereo not given) | -10.1 |
| Cc1ccsc1CNC(=O)NC(C)c1ccc2c(c1)CCC(=O)N2 (stereo not given) | 5.31 |
| O=C(CN(CC(O)c1ccc(F)cc1)C1CC1)NCc1cccs1 (stereo not given) | 0.0428 |
| Cc1cccc(NC(=O)[C@@H]2CCCN2Cc2ccccc2C#N)n1 | -4.11 |
| O=C(NCc1cccs1)c1nc2c(o1)CN(CC1CC1)C2 | -2.83 |
| CC(C)(C)NC(=O)c1cccc(CN2CCS(=O)(=O)CC2)c1 | 4.5 |
| CC1(c2ccccc2)CCC(=O)N(CCN2CCOC2=O)C1 (stereo not given) | 3.37 |
| CCNC(=O)C1CCN(Cn2nc(-c3ccc(F)cc3)oc2=O)CC1 | -4.71 |
| c1cnc(Nc2cc(CCC3CCNCC3)ccn2)cn1 | 55.7 |
| COCCN1CCC(CN(CC2CCCO2)C(=O)Cn2cccn2)CC1 (stereo not given) | -3.79 |
| CNc1nc(CNC(=O)Nc2cccc(Cl)c2OC)cs1 | -12.4 |
| CN(CCCNc1cc(N2CCCC2CO)ncn1)S(C)(=O)=O (stereo not given) | -10.2 |
| CC(C)(C)c1nc(CC(=O)Nc2cnccc2O)cs1 | 9.09 |
| Cn1cc(C2CCCN2C(=O)CCc2cnn(-c3ccccc3)c2)cn1 (stereo not given) | -6.88 |
| CN(C)CC1(O)CCCN(C(=O)Cc2ccc(Cl)c(Cl)c2)C1 (stereo not given) | 0.355 |
| Cc1cc(C)c(CCNC(=O)CN2CCCN(C(N)=O)CC2)c(C)c1 | -0.819 |

| Compound | cytotoxicity at 10 µM [%] |
| --- | --- |
| O=C(NCCSCc1cccs1)C1CCCN(C(=O)N2CCCC2)C1 (stereo not given) | -13.6 |
| Cc1cccc(CN2C(=O)CC[C@H]3[C@@H]2CCN3CC(=O)N(C)C)n1 | -71.7 |
| O=S1(=O)c2cnccc2OC(COc2ccccc2)CN1CC1CC1 (stereo not given) | -1.16 |
| O=C(NCCCn1cccn1)C1COCC(=O)N1Cc1ccccc1 (stereo not given) | -8.57 |
| Cc1cc(CN(C)C(=O)NC(C)c2nncn2C)no1 (stereo not given) | 8.79 |
| Cc1ccc(CN(C)C(=O)c2ccc(NC3CC3)nc2)o1 | -5.57 |
| Nc1nc(C2CCN(C(=O)c3cncs3)CC2)cs1 | -1.49 |
| O=C(N1CCCC1)N1CC[C@H]2OCC[C@@]2(COc2ncccc2F)C1 | -151 |
| Cc1ccsc1C(=O)N1Cc2ncn(C)c2C(COCC2CC2)C1 (stereo not given) | 6.76 |
| N#CCCN(C(=O)CN1CCCC1Cc1ccccc1)c1ccccc1 (stereo not given) | -20.7 |
| Cc1noc([C@@H]2C[C@H]3OCC[C@H]3N(S(=O)(=O)c3cccnc3)C2)n1 | -12.5 |
| CCOC(=O)C1(CCOC)CCCN(Cc2nccn2CC)C1 (stereo not given) | 10.8 |
| Cc1cnc2c(S(=O)(=O)NCC3CCOC3)cccc2c1 (stereo not given) | -6.94 |
| Cc1ccc(CN2CCC(O)(Cn3nc(-c4cccs4)oc3=O)CC2)o1 | 8.52 |
| Cc1cc(C)n2c(CCCNS(=O)(=O)c3ccccc3)nnc2n1 | 1.18 |
| CCOc1cc2c(cc1CN1CCC3(CC1)CNC(=O)C3)CCC2 | -2.04 |
| Cc1cccc(CN2C[C@@H]3CC[C@H]2CN(Cc2[nH]cnc2C)C3)n1 | -3.43 |
| CCN(Cc1cscn1)CC1(C)Cc2c(N)nc(N)nc2O1 (stereo not given) | 3.35 |
| COc1cc(N2C[C@H](C(=O)NC3CC3)[C@@H]3CCO[C@@H]3C2)ncn1 | -5.47 |
| CC(C#N)(NC(=O)Cn1cc(I)cn1)C1CC1 (stereo not given) | 15.2 |
| CCc1nc(NS(=O)(=O)c2cc(C)ccc2Br)no1 | 4.66 |
| CN1Cc2[nH]nc(COCC3CC3)c2C1 | 18 |
| COc1cccc(C(=O)Oc2cc(=O)n3cccc(C)c3n2)c1 | 6.36 |
| O=C(C1CCC1)N1CCN(Cc2ccsc2)[C@H]2CS(=O)(=O)C[C@H]21 | -12 |
| CCCSc1ncc(Cl)c(C(=O)NC(CCSC)C(=O)O)n1 (stereo not given) | -6.44 |
| CC(C)c1nsc(NC2CC(=O)N(C(C)(C)C)C2)n1 (stereo not given) | 5.09 |
| Cc1cnc(N2Cc3nccn3CC(Cn3ncccc3=O)C2)nc1 (stereo not given) | 7.54 |
